According to ChEMBL document CHEMBL3102734, “Inhibition of LOX by flavonoids: a structure-activity relationship study” (Eur J Med Chem, 2014):
Active and inactive are the calls of the source. No cut-off for these calls is given here.

Legend:
[1] = molecular target: T1, Polyunsaturated fatty acid 5-lipoxygenase (Homo sapiens) (UniProt P09917); assay: Inhibition of 5-LOX-mediated LTB4 production in human neutrophils using arachidonic acid as substrate at 0.15 to 40 uM preincubated for 10 mins followed by substrate addition measured after 8 mins by enzyme immunoassay relative to control
T1 sequence (whole entry): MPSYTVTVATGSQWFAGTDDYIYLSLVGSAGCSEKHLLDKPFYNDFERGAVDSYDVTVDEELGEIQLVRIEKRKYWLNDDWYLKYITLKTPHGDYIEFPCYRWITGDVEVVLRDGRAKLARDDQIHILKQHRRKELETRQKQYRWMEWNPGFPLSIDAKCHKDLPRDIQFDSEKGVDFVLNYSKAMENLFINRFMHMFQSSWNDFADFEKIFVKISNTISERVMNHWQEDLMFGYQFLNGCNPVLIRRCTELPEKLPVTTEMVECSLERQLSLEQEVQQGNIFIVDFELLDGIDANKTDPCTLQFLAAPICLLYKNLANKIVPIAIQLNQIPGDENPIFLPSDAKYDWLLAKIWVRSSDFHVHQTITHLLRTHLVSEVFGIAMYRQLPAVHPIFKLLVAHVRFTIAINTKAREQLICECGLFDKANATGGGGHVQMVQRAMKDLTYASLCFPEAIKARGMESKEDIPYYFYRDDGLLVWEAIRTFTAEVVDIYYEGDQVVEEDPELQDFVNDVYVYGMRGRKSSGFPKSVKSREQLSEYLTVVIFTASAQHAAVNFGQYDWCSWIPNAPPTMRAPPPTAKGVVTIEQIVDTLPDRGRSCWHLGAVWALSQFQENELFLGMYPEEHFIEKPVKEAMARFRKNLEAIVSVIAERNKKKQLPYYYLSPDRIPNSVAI
Outline: (§1)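 Isolated human neutrophils held in HBSS on ice; viability checked by trypan blue. Cells at 3.5×10^6 cells/mL equilibrated 10 min at 37 °C. Flavonoids (0.15–40 μM) pre-incubated 10 min, then A23187 (5 μM) plus arachidonic acid (10 μg/mL) added for 8 min. Stopped with cold methanol and centrifuged 13,000 g, 1 min, 4 °C. LTB4 measured by EIA and expressed as % inhibition of control. NDGA (1 μM) positive control. At least three experiments.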

[2] = molecular target: T1, Polyunsaturated fatty acid 5-lipoxygenase (Homo sapiens); assay: Inhibition of 5-LOX-mediated LTB4 production in human neutrophils using arachidonic acid as substrate at 40 uM preincubated for 10 mins followed by substrate addition measured after 8 mins by enzyme immunoassay relative to control; outline: as §1
[3] = substrate: O=c1cc(-c2ccc(O)cc2)oc2cccc(O)c12; assay: (§2) Activity at soybean LOX-1 using linoleic acid as substrate at 10 uM preincubated for 5 mins followed by substrate addition by Michaelis-Menten plot analysis; conditions: Glycine max
Outline: (§3)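 Soybean LOX-1 (supplied lyophilized) kinetic assay. Enzyme pre-incubated with inhibitor 5 min, then linoleic acid added. Conversion to the cis,trans-hydroperoxide followed at 234 nm at 30 °C with continuous soft shaking. Readings every 30 s for 10 min; rate taken as the 0–3 min slope. Three inhibitor concentrations tested against three substrate concentrations. Inhibition type assigned by nonlinear Michaelis–Menten fitting and Lineweaver–Burk plots. At least four experiments, each in triplicate.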

[4] = substrate: O=c1cc(-c2ccc(O)c(O)c2)oc2cc(O)cc(O)c12; assay: as §2; conditions: Glycine max; outline: as §3
[5] = substrate: O=c1cc(-c2ccccc2)oc2cc(O)cc(O)c12; assay: as §2; conditions: Glycine max; outline: as §3
[6] = substrate: O=c1cc(-c2ccc(O)c(O)c2)oc2cc(O)ccc12; assay: as §2; conditions: Glycine max; outline: as §3
[7] = substrate: O=c1cc(-c2ccc(O)c(O)c2)oc2ccccc12; assay: as §2; conditions: Glycine max; outline: as §3
[8] = substrate: O=c1cc(-c2ccc(O)cc2)oc2cccc(O)c12; assay: (§4) Activity at soybean LOX-1 using linoleic acid as substrate at 50 uM preincubated for 5 mins followed by substrate addition by Michaelis-Menten plot analysis; conditions: Glycine max; outline: as §3
[9] = substrate: O=c1cc(-c2ccc(O)c(O)c2)oc2cccc(O)c12; assay: as §4; conditions: Glycine max; outline: as §3
[10] = substrate: O=c1cc(-c2ccc(O)c(O)c2)oc2cc(O)cc(O)c12; assay: as §4; conditions: Glycine max; outline: as §3
[11] = substrate: O=c1cc(-c2cccc(O)c2)oc2cc(O)cc(O)c12; assay: as §4; conditions: Glycine max; outline: as §3
[12] = substrate: O=c1c(O)c(-c2ccc(O)c(O)c2)oc2cc(O)cc(O)c12; assay: (§5) Activity at soybean LOX-1 using linoleic acid as substrate at 100 uM preincubated for 5 mins followed by substrate addition by Michaelis-Menten plot analysis; conditions: Glycine max; outline: as §3
[13] = substrate: O=c1cc(-c2cccc(O)c2)oc2cc(O)cc(O)c12; assay: as §5; conditions: Glycine max; outline: as §3
[14] = substrate: O=c1cc(-c2ccc(O)cc2)oc2cc(O)cc(O)c12; assay: as §5; conditions: Glycine max; outline: as §3
[15] = substrate: O=c1cc(-c2ccc(O)c(O)c2)oc2cccc(O)c12; assay: (§6) Activity at soybean LOX-1 using linoleic acid as substrate at 25 uM preincubated for 5 mins followed by substrate addition by Michaelis-Menten plot analysis; conditions: Glycine max; outline: as §3
[16] = substrate: O=c1cc(-c2ccccc2)oc2cc(O)cc(O)c12; assay: as §6; conditions: Glycine max; outline: as §3
[17] = substrate: O=c1cc(-c2ccc(O)c(O)c2)oc2cc(O)ccc12; assay: as §6; conditions: Glycine max; outline: as §3
[18] = substrate: O=c1c(O)c(-c2ccc(O)c(O)c2)oc2cc(O)cc(O)c12; assay: as §6; conditions: Glycine max; outline: as §3
[19] = substrate: O=c1cc(-c2ccc(O)cc2)oc2cc(O)cc(O)c12; assay: as §6; conditions: Glycine max; outline: as §3
[20] = substrate: O=c1cc(-c2ccc(O)c(O)c2)oc2ccccc12; assay: as §6; conditions: Glycine max; outline: as §3

For `COc1ccc(-c2cc(=O)c3c(O)cc(O)cc3o2)cc1O`, the inhibition [1] was “inactive”.

Molecule `COc1cc(-c2cc(=O)c3c(O)cc(O)cc3o2)ccc1O` has an inhibition [2] of less than 50%.

B1: Seed linoleate 13S-lipoxygenase-1 (Glycine max), P08170 (protein)
chain: MFSAGHKIKGTVVLMPKNELEVNPDGSAVDNLNAFLGRSVSLQLISATKADAHGKGKVGKDTFLEGINTSLPTLGAGESAFNIHFEWDGSMGIPGAFYIKNYMQVEFFLKSLTLEAISNQGTIRFVCNSWVYNTKLYKSVRIFFANHTYVPSETPAPLVSYREEELKSLRGNGTGERKEYDRIYDYDVYNDLGNPDKSEKLARPVLGGSSTFPYPRRGRTGRGPTVTDPNTEKQGEVFYVPRDENLGHLKSKDALEIGTKSLSQIVQPAFESAFDLKSTPIEFHSFQDVHDLYEGGIKLPRDVISTIIPLPVIKELYRTDGQHILKFPQPHVVQVSQSAWMTDEEFAREMIAGVNPCVIRGLEEFPPKSNLDPAIYGDQSSKITADSLDLDGYTMDEALGSRRLFMLDYHDIFMPYVRQINQLNSAKTYATRTILFLREDGTLKPVAIELSLPHSAGDLSAAVSQVVLPAKEGVESTIWLLAKAYVIVNDSCYHQLMSHWLNTHAAMEPFVIATHRHLSVLHPIYKLLTPHYRNNMNINALARQSLINANGIIETTFLPSKYSVEMSSAVYKNWVFTDQALPADLIKRGVAIKDPSTPHGVRLLIEDYPYAADGLEIWAAIKTWVQEYVPLYYARDDDVKNDSELQHWWKEAVEKGHGDLKDKPWWPKLQTLEDLVEVCLIIIWIASALHAAVNFGQYPYGGLIMNRPTASRRLLPEKGTPEYEEMINNHEKAYLRTITSKLPTLISLSVIEILSTHASDEVYLGQRDNPHWTSDSKALQAFQKFGNKLKEIEEKLVRRNNDPSLQGNRLGPVQLPYTLLYPSSEEGLTFRGIPNSISI
For B1, the Km [3] was 105 µM, the Km [4] was 190 µM and the Vmax [4] was 0.012 µM. For the same molecule, the Km [5] was 71 µM, the Km [6] was 97.4 µM and the Km [7] was 137 µM. The Km [8] was 61.3 µM, the Km [9] was 46.4 µM and the Km [10] was 148 µM. For the same molecule, the Vmax [10] was 0.009 µM, the Km [11] was 145 µM and the Km [12] was 100 µM. The Vmax [12] was 0.006 µM, the Km [13] was 111 µM and the Km [14] was 191 µM. It also gave a Km [15] of 104 µM, a Km [16] of 55 µM and a Km [17] of 190 µM. For the same molecule, the Km [18] was 129 µM, the Vmax [18] was 0.008 µM and the Km [19] was 191 µM. The Km [20] was 191 µM.
